# Screening results (PubChem BioAssay)
# hERG protect: shields human hERG channel from block by proarrhythmic agents; CHO-hERG, FluxOR thallium flux, dofetilide IC70 present; 0.51% of 310,000 active; Q12809; AID 1511; activation (rescue from dofetilide block), less the hit threshold, % at 10 µM;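 active = activation above the mean of controls blocked by dofetilide plus 5 SD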;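 also: thallium influx through hERG after potassium depolarization seen as dye fluorescence rise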
# KCNK3 inh: human KCNK3 channel inhibition, primary screen; O14649; CHO-KCNK3 thallium flux, FluxOR fluorescence; active compounds read low; B-score at 10 µM; 0.84% of 340,000 active; AID 602410;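 active = B-score under library mean minus 4 SD, starting fluorescence ratio at most library mean plus 5 SD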;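 also: more negative B-score means stronger inhibition of thallium flux through KCNK3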
# Target sequence (O14649 whole entry, looked up): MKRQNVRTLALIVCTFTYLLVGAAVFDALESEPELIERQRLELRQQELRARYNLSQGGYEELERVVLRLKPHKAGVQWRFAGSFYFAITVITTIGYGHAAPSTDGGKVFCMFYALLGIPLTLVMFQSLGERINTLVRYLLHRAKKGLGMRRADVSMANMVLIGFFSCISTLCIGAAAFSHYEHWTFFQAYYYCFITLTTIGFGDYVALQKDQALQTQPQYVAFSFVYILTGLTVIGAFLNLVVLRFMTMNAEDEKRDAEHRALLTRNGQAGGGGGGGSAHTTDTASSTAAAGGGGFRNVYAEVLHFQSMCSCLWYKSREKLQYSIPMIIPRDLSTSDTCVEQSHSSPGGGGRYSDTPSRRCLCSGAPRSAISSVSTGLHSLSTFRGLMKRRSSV
# Kir21 inh: inhibitors of mouse Kir2.1 inward-rectifier potassium channel; P35561; HEK293-Kir2.1, FluxOR thallium flux fluorescence; active compounds read low; B-score at 10 µM; 0.85% of 310,000 active; AID 1672;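 active = fluorescence ratio B-score at or below minus 3 SD of library scores, with starting-brightness B-score within 2 SD, cut at about -4.2 in these data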;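 also: channel flux triggered by added potassium and thallium sulfate stimulus; B-score of peak minus minimum fluorescence over baseline after thallium stimulus; more negative B-score means stronger Kir2.1 block with less thallium influx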
# KCNQ1 act: potentiates or activates the human KCNQ1 potassium channel; CHO-K1 KCNQ1, thallium flux FluxOR fluorescence; active compounds read high; 0.35% of 310,000 active; P51787; B-score at 10 µM;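 active = fluorescence ratio B-score, a plate-corrected score, at least three library SD, with initial intensity B-score within 5 SD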
#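 Assay system: stable KCNQ1 CHO-K1 line; medium: assay buffer, equal DMSO in all wells; timing: 90 min dye loading and 20 min compound exposure, both at room temperature; technique: kinetic FluxOR thallium fluorescence, 10-s 1-Hz baseline, 110-s post-stimulus read; read-out basis: B score of baseline-normalized fluorescence ratio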
# KCNK9 block: blocks the human KCNK9 two-pore domain potassium channel; Q9NPC2; HEK293 KCNK9, FluxOR thallium flux fluorescence; active compounds read low; B-score at 10 µM; 1.2% of 310,000 active;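 active = ratio B-score over 3 SD below the library mean, with starting fluorescence within 5 SD of its mean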;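 also: negative B-score means less thallium flux so channel inhibition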
# KCNQ1 block: human KCNQ1 channel inhibition; P51787; CHO-K1 KCNQ1, FluxOR thallium flux fluorescence; active compounds read high; B-score at 10 µM; 1.3% of 310,000 active; AID 2642;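 active = compounds whose thallium flux B-score, printed positive for inhibition, exceeds three library SD while starting fluorescence stays within three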;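 also: channel opened by potassium depolarization with thallium stimulus after 20 min compound exposure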
# * = called active by the depositor; i = inactive; nt = no result shown. An excerpt weighted towards active compounds, which were near 3.8% of everything screened.
SMILES,hERG protect,KCNK3 inh,Kir21 inh,KCNQ1 act,KCNK9 block,KCNQ1 block
Cc1noc(-c2ccccc2)c1NC(=O)Nc1ccccc1,-7,i,-0.55,i,i,i
O=C(CN1CCCc2ccccc21)N/N=C/c1ccccc1,-7,i,-1.4,i,i,i
O=C(Nc1ccc(-n2cccn2)cc1)C1CCCCN1Cc1cccc2c1OCO2 (stereo not given),-7,i,2.5,i,i,i
CCCN(CC1CC1)C(=S)Nc1ccccc1F,11*,i,-0.05,i,i,i
COC(=O)c1ccc(C(=O)OC)c(NC(=S)N2CCCC(C)C2)c1 (stereo not given),-12,i,0.01,i,i,i
COc1ccc(-c2cc(-c3nc4ccccn4c3NCc3ccccc3)ccc2OC)cc1,nt,-8.7*,nt,nt,nt,nt
COc1cc(C)c(S(=O)(=O)NOCc2ccccc2)c(C)c1C,-4,i,-7.1*,i,i,i
Fc1ccc(C(CCNCc2cccs2)c2ccco2)cc1 (stereo not given),-3,i,-4.5*,i,i,i
CCC(C)NC(=O)c1cccc(OCc2c(C)noc2C)c1 (stereo not given),-10,i,-0.91,i,i,i
NC(=O)NCCN1CCN(c2ncc(C(F)(F)F)cc2Cl)CC1,-2,i,-1.5,i,i,i
Cc1ccc(CNC(=O)C2CCCN(S(=O)(=O)c3ccc(-n4cnnn4)cc3)C2)cc1 (stereo not given),-1,i,0.18,i,i,i
Cn1nc(-c2ccc(N3CCOCC3)c(NS(=O)(=O)c3ccc(Cl)cc3)c2)c2ccccc2c1=O,nt,-10*,nt,nt,nt,nt
CCC(C)NCCOc1ccc(C(C)(C)c2ccccc2)cc1 (stereo not given),-11,i,-12*,i,i,i
O=C(CNC(=O)c1ccccc1)Oc1cccc(Cl)c1,-4,i,-1.1,i,i,i
CC(C)(C)c1ccc(OCCCNC2CCCC2)cc1,-12,i,-4.3*,i,i,i
CCCCCCSc1cccc(-c2nc3ccc(Cl)cn3c2NCCCC)c1,nt,i,nt,nt,nt,nt
CCN(CC)c1ccc(/C=N/Nc2ccccc2)c(O)c1,-13,i,0.01,i,i,i
CC(C(=O)Nc1ccc2c(c1)OCCO2)N(C)CC(=O)Nc1ccccc1Br (stereo not given),nt,i,nt,nt,nt,nt
Cn1cnnc1SCC(C)(C)NS(=O)(=O)c1ccc(Cl)cc1,-9,i,-0.08,i,i,i
COc1ccc(CN(C)C(=O)COC(=O)c2ccc(-c3ccccc3)cc2)c(OC)c1OC,nt,-9.3*,nt,nt,nt,nt
Cc1cc(NC(=O)CN(C)CCOc2ccccc2)ccc1Br,-19,i,-0.07,i,i,i
CN(CCC#N)C(=O)COC(=O)c1c2c(nc3ccccc13)/C(=C\c1ccco1)CC2,nt,-8.9*,nt,nt,nt,nt
Cc1occc1C(=O)Nc1cccc([N+](=O)[O-])c1,8.6*,i,-0.55,i,i,i
O=C(CCC1CCCCC1)NCCN1C2=NC[C@@H](Cc3ccccc3)N2C[C@H]1Cc1ccc(O)cc1,-14,i,-4.5*,i,i,i
CCCN1C(=O)/C(=C/C=C2\N(CC)c3ccccc3C2(C)C)SC1=S,-12,i,-4.8,i,i,8*
SMILES,hERG protect,KCNK3 inh,Kir21 inh,KCNQ1 act,KCNK9 block,KCNQ1 block
OC(c1cc(-c2ccc(Cl)cc2)nc2ccccc12)C1CCCCN1 (stereo not given),-15,i,-5.4*,i,i,i
COc1ccc(NC(=O)Nc2cc(C)ccc2F)cc1,5.1*,i,-0.72,i,i,i
O=C(Nc1cccc([N+](=O)[O-])c1)NC1CCS(=O)(=O)C1 (stereo not given),-9,i,-0.07,i,i,10*
Cc1ccc(CN2CCN(/N=C/c3cccn3C)CC2)c(C)c1,-12,i,0.02,i,i,i
Cc1ccc(NC(=S)N(Cc2ccccc2)C(C)C)cc1,-4,i,1.1,i,i,i
Fc1ccc(CNc2ccc(N3CCN(Cc4ccccc4)CC3)cc2)cc1,-14,i,-7.1*,i,i,i
COc1ccc2nc(NCc3ccccc3)[nH]c2c1,-5,i,-5.3*,i,i,i
CCn1c(=O)n(CC)c2cc(S(=O)(=O)N3CCc4ccccc43)ccc21,-17,i,-4.3*,i,i,i
Cc1noc(C)c1NC(=O)N(C)C[C@H]1Oc2ccc(NC(=O)Nc3ccc(C(F)(F)F)cc3)cc2C(=O)N([C@H](C)CO)C[C@@H]1C,nt,i,nt,nt,nt,nt
COc1ccc(Br)c(/C=N/NC(=O)COc2ccc(-c3ccccc3)cc2)c1,-13,-9.2*,-0.3,i,i,i
Cc1cc2ccccn2c1C(=O)c1ccc([N+](=O)[O-])cc1[N+](=O)[O-],-5,i,-0.67,i,i,i
CC(C)Cn1c(N)c(C(=O)COC(=O)c2nccnc2N)c(=O)n(C)c1=O,nt,i,nt,nt,nt,nt
COC(=O)c1sc(NC(=S)NC(=O)c2ccc(F)cc2)nc1C,-4,nt,-1.3,i,i,i
CC1c2cccn2CCN1S(=O)(=O)c1ccccc1 (stereo not given),nt,i,nt,nt,nt,nt
COc1ccc(C(=O)NCCCNC(=O)c2ccc(C)nc2)cc1,-2,i,-0.61,i,i,i
O=C(/C=C/c1ccco1)Nc1ccc(Cl)c(S(=O)(=O)N2CCOCC2)c1,-5,i,1.2,i,i,i
CCN(CC)CC(O)COCCC12CC3CC(CC(C3)C1)C2 (stereo not given),4,i,0.39,i,i,i
COC(=O)C1=C(C)N(Cc2ccccc2)C(=NCc2ccc(OC)cc2)N[C@H]1c1cccc(F)c1,-18,i,-9.6*,i,i,i
COc1cccc(Nc2nc(Nc3ccc(Cl)c(C(=O)O)c3)nc(C)c2[N+](=O)[O-])c1,nt,i,nt,nt,nt,nt
CCOc1ccc2nc(/N=C/c3nc(-c4ccc(Br)cc4)oc3O)sc2c1,6.7*,i,0.9,25*,i,i
COc1ccc(C(C)=O)cc1COC(=O)c1cccnc1Cl,-4,i,1.1,i,i,i
Cc1cc(C)c2c(=O)n(CC(=O)NCCCN3CCOCC3)sc2n1,-5,i,0.98,i,i,i
